KCC2 mod: KCC2 cotransporter modulators, thallium flux, primary screen, cell-based, HEK293 KCC2, FluoZin-2 fluorescence, MLSMR | Solute carrier family 12 member 5 (Homo sapiens), Q9H2X9 | KCC2 cells, thallium flux FluoZin-2 fluorescence | B-score of Tl+ flux slope (higher = more flux/activation; lower = inhibition) at 10 µM | 190,000 compounds, 2.2% hits;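 active = thallium flux slope and its plate-corrected score both differing from the plate sample mean at a set confidence after two filtering rounds, in either direction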;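 also: slope of fluorescence scaled to starting intensity during 10 to 20 s after thallium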
Target sequence (Q9H2X9 whole entry, looked up): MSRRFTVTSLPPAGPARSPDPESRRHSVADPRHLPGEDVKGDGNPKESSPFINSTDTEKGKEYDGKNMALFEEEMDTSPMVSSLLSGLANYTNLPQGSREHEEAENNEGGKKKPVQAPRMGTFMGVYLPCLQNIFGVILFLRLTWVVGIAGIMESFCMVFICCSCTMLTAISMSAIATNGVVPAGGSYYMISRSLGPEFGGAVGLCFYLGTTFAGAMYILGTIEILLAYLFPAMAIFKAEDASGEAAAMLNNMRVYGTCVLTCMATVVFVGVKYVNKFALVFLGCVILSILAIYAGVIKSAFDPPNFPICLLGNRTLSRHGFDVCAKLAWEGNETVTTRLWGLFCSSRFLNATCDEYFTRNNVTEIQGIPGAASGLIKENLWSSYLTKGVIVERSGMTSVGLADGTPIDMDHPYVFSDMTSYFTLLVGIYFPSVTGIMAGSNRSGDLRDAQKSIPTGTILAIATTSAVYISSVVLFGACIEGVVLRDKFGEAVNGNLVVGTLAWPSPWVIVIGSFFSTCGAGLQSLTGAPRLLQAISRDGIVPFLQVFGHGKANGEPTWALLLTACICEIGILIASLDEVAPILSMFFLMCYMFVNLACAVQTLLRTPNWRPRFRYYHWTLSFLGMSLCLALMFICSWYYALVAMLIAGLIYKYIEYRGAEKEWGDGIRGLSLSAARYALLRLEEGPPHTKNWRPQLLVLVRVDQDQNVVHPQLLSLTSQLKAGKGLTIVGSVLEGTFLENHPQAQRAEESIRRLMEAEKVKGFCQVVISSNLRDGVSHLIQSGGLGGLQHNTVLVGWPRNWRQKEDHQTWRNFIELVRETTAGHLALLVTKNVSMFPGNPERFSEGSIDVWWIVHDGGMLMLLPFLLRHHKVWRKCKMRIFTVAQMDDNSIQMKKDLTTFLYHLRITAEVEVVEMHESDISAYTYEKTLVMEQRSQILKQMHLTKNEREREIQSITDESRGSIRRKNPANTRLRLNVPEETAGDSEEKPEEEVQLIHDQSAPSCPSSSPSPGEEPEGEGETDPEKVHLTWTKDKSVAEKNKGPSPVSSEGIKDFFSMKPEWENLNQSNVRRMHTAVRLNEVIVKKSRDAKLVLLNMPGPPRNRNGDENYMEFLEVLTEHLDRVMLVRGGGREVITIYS
NPY2 pot ag: NPY-Y2 potentiators or agonists, primary screen, cell-based; AID 1359, 2008; 220,000 compounds, 0.45% hits; Neuropeptide Y receptor type 2 (Homo sapiens), P49146; cells expressing NPY-Y2, potentiator/agonist read-out; activation, % at 3.6 µM; in the data active = activation above about 27%;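 also: cells stimulated with NPY near EC25 plus isoproterenol at EC100; 0% = vehicle plus submaximal agonist and 100% = vehicle plus saturating agonist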
NPY Y1 blocker: NPY-Y1 receptor antagonists, primary screen, cell-based | inhibition, % at 3.6 µM | HEK293-CNG Y1 cells, membrane potential fluorescence; NPY at EC95, then isoproterenol | AID 1040, 2008 | 200,000 compounds, 1% hits | Neuropeptide Y receptor type 1 (Homo sapiens), P25929;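 active = inhibition above the campaign mean inhibition of all tested compounds plus 3 SD, cut at about 20% in these data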;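 also: 0% = DMSO wells given NPY plus isoproterenol and 100% = isoproterenol alone without NPY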
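Assay system: HEK293 Y1/CNG channel cell line; Doses: single compound dose of 3.6 µM, 0.4% DMSO; Timing: dye 3 h, compound 60 min room temperature, stimulation 45 min; Technique: Membrane-potential fluorescent dye readout; Measure: % inhibition of NPY effect.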
Furin inh: human furin inhibitors, primary screen, biochemical, fluorescence intensity; P09958; purified furin, fluorogenic substrate cleavage; inhibition, % at 20 µM or 30 µM; 220,000 compounds, 0.061% hits; in the data active = inhibition above about 25%
NPY-Y1 PAM-ag: NPY-Y1 receptor potentiators or agonists, primary screen, cell-based; activation, % at 3.6 µM; 220,000 compounds, 0.37% hits; NPY-Y1 expressing cells, potentiator/agonist activation; Neuropeptide Y receptor type 1 (Homo sapiens), P25929; AID 1304, 2008; in the data active = activation above about 33%, passing the limit was not always enough;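 also: cells stimulated with NPY at EC10 then isoproterenol at EC100; 0% = low agonist plus stimulus and 100% = saturating agonist plus stimulus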
NPY-Y2 antag: NPY-Y2 receptor antagonists, primary screen, cell-based; 140,000 compounds, 0.99% hits; Neuropeptide Y receptor type 2 (Homo sapiens), P49146; NPY-Y2 expressing cells, antagonist mode; inhibition, % at 2.7 µM;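 also: 0% = vehicle with agonist challenge and 100% = reference antagonist with challenge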
NPY-Y1 ant conf: NPY-Y1 receptor antagonists, retest of hits, confirmation, HEK293-CNG cells, membrane potential fluorescence, triplicate; AID 1254, 2008; 1,200 compounds, 21% hits; inhibition, % at 3.6 µM; shares compounds with NPY Y1 blocker; cAMP; NPY challenge against isoproterenol-raised cAMP; in the data active = inhibition above about 20%;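 also: 0% = vehicle with agonist plus stimulus and 100% = stimulus alone without agonist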
NPY2 antag ctr: NPY-Y2 receptor antagonists, selectivity check, confirmation, counter-screen for NPY-Y1 antagonist project, HEK293-CNG cells, membrane potential fluorescence, triplicate. shares compounds with NPY Y1 blocker. antagonism; cells given NPY, then isoproterenol. inhibition, % at 3.6 µM. 1,200 compounds, 28% hits. AID 1255, 2008;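 also: 0% = DMSO with agonist challenge and 100% = reference antagonist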
KCC2 sec1: KCC2 modulators in sodium-free buffer, confirmation, cell-based, HEK293 KCC2, thallium flux, secondary assay | shares compounds with KCC2 mod | FluoZin2 fluorescence; active compounds read high | normalised thallium flux (F/F0 slope) at 10 µM | 3,700 compounds, 15% hits;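 active = thallium flux slope above the same plate's solvent-only control mean plus 3 SD; inconclusive = the two replicate wells disagree; inactive = no significant difference from solvent-only control wells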
KCC2 bumet counter: thallium flux persisting under bumetanide in KCC2 cells, confirmation, counter-screen for KCC2 modulator project, cell-based, HEK293 KCC2, FluoZin2, secondary assay 3 | shares compounds with KCC2 mod | normalized thallium flux at 10 µM | 3,700 compounds, 49% hits | HEK293-KCC2 + bumetanide/ouabain; active compounds read high;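 active = thallium entry rate above the same plate's blocked-transporter control wells by more than 3 SD; inconclusive = the two repeat wells disagree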;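 also: raw slope of fluorescence over initial fluorescence between 10 and 20 s after thallium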
KCC2 sec2: KCC2 modulators without ouabain present, confirmation, cell-based, HEK293 KCC2, thallium flux, FluoZin2, secondary assay 2 | shares compounds with KCC2 mod | thallium flux FluoZin2 fluorescence; actives lie on both sides; F/F0 rise rate, 10–20 s post-thallium | normalized thallium flux at 10 µM | 3,700 compounds, 23% hits | AID 1715, 2009;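 active = thallium flux slope more than 3 SD above or below the plate's solvent-only control mean, mostly below; inconclusive = the two repeat wells disagreed; inactive = no significant shift from solvent-only controls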;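 also: raw slope with 0.1% DMSO as baseline and bumetanide as block control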
HEK293 Tl flux: thallium flux modulation in parental HEK cells, confirmation, counter-screen for KCC2 modulator project, cell-based, counterscreen 1 | HEK293 parental cells, thallium flux FluoZin2, ouabain; baseline-ratio fluorescence slope, 10–20 s after thallium | 3,700 compounds, 46% hits | thallium flux rate (normalised fluorescence) at 10 µM | shares compounds with KCC2 mod;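 active = thallium flux rate significantly above the same plate's solvent-only control wells, beyond their mean plus 3 SD; inconclusive = the two replicate wells gave conflicting results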
KCC2 retest ouab: KCC2 inhibitors and activators, ouabain retest, confirmation, HEK-KCC2 cells; 3,700 compounds, 48% hits; shares compounds with KCC2 mod; HEK293-KCC2, thallium flux FluoZin2 fluorescence; bidirectional: low = inhibitor, high = activator; raw Tl+ flux slope (below DMSO = inhibition, above = activation) at 10 µM;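 active = thallium flux slope beyond 3 SD from same-plate DMSO control mean in most replicates, usually higher, sometimes lower; inconclusive = repeat tests gave conflicting results; inactive = no significant difference from controls in most replicates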;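 also: slope of initial-normalized fluorescence between seconds 10 and 20 after thallium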
HEK counter2: native HEK Tl+ uptake effects, second counter-screen – HEK cells, counterscreen 2, counter-screen for KCC2 modulator project, confirmation; HEK293 parental, thallium flux FluoZin-2 fluorescence slope; shares compounds with KCC2 mod; thallium flux slope at 10 µM; 3,700 compounds, 33% hits;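 active = thallium flux slope above the same plate's solvent-control mean plus 3 SD in both duplicate wells; inconclusive = duplicate wells that disagreed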;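 also: run without ouabain in cells lacking the KCC2 cotransporter; slope of fluorescence scaled to its starting value between 10 and 20 s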
An asterisk follows results filed as active. Compounds with a hit are over-represented: about 3.7% of the library has one in this group of screens. Rule as the data show it, unless noted: active = inhibition above about 17%; inactive = the rest.

CNc1ccc(/C=C(\CCC(=O)O)c2nc3ccccc3s2)cc1[N+](=O)[O-] was read as KCC2 mod -5.5*, NPY2 pot ag -24, NPY Y1 blocker 26*, Furin inh -22, NPY-Y1 PAM-ag -79, NPY-Y2 antag 15, NPY-Y1 ant conf 39*, NPY2 antag ctr 52*, KCC2 sec1 0.0094, KCC2 bumet counter 0.0062, KCC2 sec2 0.025*, HEK293 Tl flux 0.0083, KCC2 retest ouab 0.013* and HEK counter2 0.011.
`O=C(Cn1cnc2c(nnn2Cc2ccc(F)cc2)c1=O)NC1CCCC1` gave KCC2 mod -1.3, NPY2 pot ag 2, NPY Y1 blocker -3, Furin inh -23, NPY-Y1 PAM-ag -18 and NPY-Y2 antag 1.
`CCOC(=O)c1sc(N(C)C(C)=O)nc1C` gave KCC2 mod 0.13, NPY2 pot ag 7, NPY Y1 blocker 2, Furin inh -9, NPY-Y1 PAM-ag 9 and NPY-Y2 antag 1.
`c1ccc(-c2nc(Sc3ncnc4c3cnn4-c3ccccc3)n[nH]2)cc1` gave KCC2 mod -6.7*, NPY2 pot ag -33, NPY Y1 blocker 26*, Furin inh -2, NPY-Y1 PAM-ag -51, NPY-Y2 antag 6, NPY-Y1 ant conf 7, NPY2 antag ctr 9, KCC2 sec1 0.007, KCC2 bumet counter 0.0049, KCC2 sec2 0.023*, HEK293 Tl flux 0.0069, KCC2 retest ouab inconclusive and HEK counter2 0.011.
Screening Cc1ccc(Cn2c(=N)c(C(=O)NCc3ccco3)cc3c(=O)n4ccccc4nc32)cc1 returned KCC2 mod 5.7*, NPY2 pot ag -3, NPY Y1 blocker 36*, Furin inh -24, NPY-Y1 PAM-ag 15, NPY-Y2 antag 10, NPY-Y1 ant conf 9, NPY2 antag ctr 9, KCC2 sec1 0.0053, KCC2 bumet counter inconclusive, KCC2 sec2 inconclusive, HEK293 Tl flux 0.0055*, KCC2 retest ouab 0.018 and HEK counter2 0.0098.
